SUMO1 PPI mod: modulators of human SUMO1-mediated protein-protein interactions; 360,000 compounds, 0.33% hits; SUMO1 binding to a labelled peptide, TR-FRET, 1 h; inhibition, % at 20 µM; P63165; in the data active = inhibition above about 37%
Target sequence (P63165 whole entry, looked up): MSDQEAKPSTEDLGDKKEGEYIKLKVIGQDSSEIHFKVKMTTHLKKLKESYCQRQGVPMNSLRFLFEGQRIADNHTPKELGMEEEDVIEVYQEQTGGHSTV
NadD inh: blocks S. aureus nicotinate mononucleotide adenylyltransferase; purified NadD enzyme, colorimetric absorbance read-out; inhibition, % at 20 µM; 360,000 compounds, 0.78% hits; AID 602399; in the data active = inhibition above about 26%
Scp-1 inhibitor: inhibitors of human Scp-1 phosphatase; Q9GZU7; Recombinant Scp1, phosphopeptide, malachite green phosphate absorbance; inhibition, % at 20 µM; 340,000 compounds, 0.88% hits; AID 493091;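 active = inhibition above about 50% at 20 µM, limit read from the data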
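Assay system: SCP-1 catalytic fragment, aa 76-261 | Buffer or medium: Tris acetate buffer pH 5.5 with MgCl2 and Tween-20 | Compound: One concentration, 20 µM, with 1.0% DMSO | Also added: Phospho 17-mer peptide substrate | Signal: Absorbance at 630 nm | Incubation: 45 min enzyme reaction at room temperature | Measure: % inhibition of SCP-1 phosphate liberation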
STEP inh: blocks human striatal-enriched tyrosine phosphatase. P54829. recombinant STEP, OMFP fluorogenic substrate, fluorescence. inhibition, % at 20 µM. 360,000 compounds, 0.25% hits;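 active = inhibition at 20 µM, scaled per plate between control wells, above about 37%, limit read from the data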
Target sequence (P54829 whole entry, looked up): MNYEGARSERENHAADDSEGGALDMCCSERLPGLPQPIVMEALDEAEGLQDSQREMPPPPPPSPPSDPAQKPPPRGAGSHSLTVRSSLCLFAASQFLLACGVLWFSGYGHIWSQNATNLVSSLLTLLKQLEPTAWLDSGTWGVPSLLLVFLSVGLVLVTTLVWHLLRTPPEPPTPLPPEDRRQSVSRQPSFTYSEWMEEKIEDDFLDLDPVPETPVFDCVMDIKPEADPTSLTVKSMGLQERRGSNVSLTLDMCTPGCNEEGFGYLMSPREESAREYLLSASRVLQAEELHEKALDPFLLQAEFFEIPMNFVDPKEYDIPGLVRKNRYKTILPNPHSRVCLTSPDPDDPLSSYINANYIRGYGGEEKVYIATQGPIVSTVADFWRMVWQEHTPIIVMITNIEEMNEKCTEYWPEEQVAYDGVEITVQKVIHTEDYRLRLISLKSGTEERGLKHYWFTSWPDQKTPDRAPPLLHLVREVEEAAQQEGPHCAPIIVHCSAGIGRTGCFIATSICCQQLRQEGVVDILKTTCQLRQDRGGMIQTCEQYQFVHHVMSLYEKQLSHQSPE
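System: isolated STEP enzyme; schedule: 20 min enzyme reaction at room temperature, protected from light; medium: Bis-Tris buffer pH 6.0, 2.5 mM DTT, 0.005% Tween 20; signal: fluorescence, 480/540 nm; dosing: single compound dose of 20 µM, 1% DMSO final; also added: OMFP substrate, 25 µM final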
DNMT1 inh: DNMT1 (human) enzyme inhibition; DNMT1 molecular beacon, Hinp1I cleavage, fluorescence; P26358; inhibition (reported as % activation of signal), % at 10 µM; 360,000 compounds, 0.83% hits; in the data active = inhibition above about 50%
LMPTP inh: LMPTP (human) inhibition; P24666; recombinant LMPTP-A, OMFP fluorogenic substrate, fluorescence intensity; inhibition, % at 20 µM; 360,000 compounds, 0.22% hits;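 active = compounds that cut the enzyme signal by at least half of the control window in the single-dose screen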
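Assay system: LMPTP-A enzyme. Input: 0.625 nM LMPTP-A final. Probe or stimulus: 400 µM OMFP. Compound dosing: single 20 µM dose. Schedule: 50 min dark incubation at room temperature. Detection: fluorescence intensity of OMFP turnover product. Read-out: percent inhibition versus substrate-only and uninhibited controls. Benchmarks: no-enzyme low control, uninhibited high control.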
DNMT1 inh conf: DNMT1 inhibition confirmation, single concentration; shares compounds with DNMT1 inh; DNMT1 molecular beacon HinP1I cleavage, fluorescence; inhibition, % at 10 µM; 2,300 compounds, 8% hits;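 active = average inhibition of at least 30% in the single-concentration confirmation test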
Beacon interf: shows spectral interference in the DNMT1 beacon assay | activation (fluorescence interference), % at 10 µM | AID 602387 | 2,300 compounds, 1% hits | DNMT1 molecular beacon spectral interference counterscreen, fluorescence 485/520 | shares compounds with DNMT1 inh;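 active = activation of at least 30% at 10 µM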;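 also: DNMT1 catalytic domain with a HinP1I cleavage step and a FAM/dabcyl DNA beacon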
Hits are given with their value; . = inactive; / = no result given. Hits are enriched below; roughly 2.4% of the tested compounds scored in any of these assays.

SMILES	SUMO1 PPI mod	NadD inh	Scp-1 inhibitor	STEP inh	DNMT1 inh	LMPTP inh	DNMT1 inh conf	Beacon interf
Cn1cc(CN2C[C@H]3CC[C@H]2C3)c(-c2ccccc2F)n1	.	.	.	.	58	.	.	.
O=C(Nc1nnc(CCc2ccccc2)s1)c1ccccc1	.	.	.	.	.	.	/	/
CCN(C(=O)COC(=O)CCOc1ccc(C(C)(C)C)cc1)c1c(N)n(Cc2ccccc2)c(=O)[nH]c1=O	.	.	.	.	63.4	.	.	.
Cc1ccc2nc(Nc3ccc4[nH]c(=O)[nH]c4c3)c(-n3nc(C)cc3C)nc2c1	.	.	.	.	51	.	.	.
CC(C)NC(=O)C1(C)CN(S(C)(=O)=O)CC(=O)N1Cc1cccc(C(F)(F)F)c1 (stereo unspecified)	.	/	/	/	/	.	/	/
CCc1c(C)sc(NC(=O)Cc2ccccc2C)c1C(=O)N1CCOCC1	.	.	.	.	.	.	/	/
CCOC(=O)C1=C(C)N=c2s/c(=C/c3ccc(OCC(=O)O)cc3)c(=O)n2C1c1ccc(OC)cc1OC (stereo unspecified)	.	.	.	.	.	.	/	/
CCOC(=O)N/N=C\c1ccc(-c2cc(Cl)ccc2Cl)o1	.	.	.	.	.	.	/	/
Cc1csc(N/N=C/c2ccc([N+](=O)[O-])cc2)n1	.	.	.	.	.	.	/	/
CCc1cc2c(=O)n3c(nc2s1)-c1[nH]c2ccc(OC)cc2c1CC3	.	.	.	.	76.1	.	.	.
CC(SC(C)C(=O)NN=Cc1cccc(Cl)c1)C(=O)NN=Cc1cccc(Cl)c1 (stereo unspecified)	.	.	.	.	65	.	.	.
CC(=O)c1ccc(N2CCN(C(=O)Cc3n[nH]c(=O)c4ccccc34)CC2)cc1	.	.	.	.	66	.	.	.
CCCC(=O)Nc1ccc2nc(SCC(=O)N3CCCC3)sc2c1	.	.	.	.	.	.	/	/
CC[n+]1c(/C=C(\C)OC)sc2ccccc21	.	.	.	.	.	.	/	/
COc1cccc(N2CCN(CC(=O)NC(=O)NCc3ccco3)CC2)c1	.	.	.	.	50	.	.	.
O=C(N/C(=C/c1ccc(Br)cc1)C(=O)N1CCCCC1)c1ccccc1F	.	.	.	.	.	.	/	/
Cc1ccc(N=Cc2nc(-c3ccc(C)cc3)oc2O)cc1	.	.	.	.	.	.	/	/
O=C(C[C@H]1C/C=C\C[C@H](NC(=O)OCC2c3ccccc3-c3ccccc32)C(=O)O[C@H](c2ccccc2)CNC1=O)N[C@H](CO)Cc1ccccc1	.	.	.	.	57	.	.	.
Cc1cc(NC(=O)c2ccco2)c(=O)n(Cc2cccc(C(F)(F)F)c2)c1	.	.	.	.	66	.	.	.
Cc1cc(C(=O)C(C)Cl)c(C)n1Cc1ccco1 (stereo unspecified)	.	.	.	.	65	.	.	.
COc1ccc(-c2noc3c2-c2nc(-c4ccccc4Cl)sc2CC3)cc1	.	.	.	.	.	.	/	/
O=C(CCN1C(=O)c2ccccc2C1=O)N1CCN(C(=O)c2ccccc2)CC1	.	.	.	.	.	.	/	/
CC(=O)NC(c1cccc(F)c1)c1nc(-c2cc(F)cc(Cl)c2)cs1 (stereo unspecified)	.	.	/	.	59	.	.	.
CCN(CC(=O)Nc1ccccc1C(F)(F)F)C(=O)CCc1nc2sc3c(c2c(=O)[nH]1)CCCC3	.	.	.	.	.	.	/	/
CN(C)C(=O)Oc1ccc[n+](C)c1	.	.	.	.	60.3	.	.	.
SMILES	SUMO1 PPI mod	NadD inh	Scp-1 inhibitor	STEP inh	DNMT1 inh	LMPTP inh	DNMT1 inh conf	Beacon interf
CCCNC(=O)C1(S(=O)(=O)c2ccccc2)CC=CC1	.	.	.	.	91.6	.	.	.
O=C(Nc1ccc(C(F)(F)F)cc1)C1CCN(S(=O)(=O)c2ccc(N3CCCC3=O)cc2)CC1	.	.	.	.	.	.	/	/
O=[N+]([O-])c1ccc(COc2cccc(CNc3ccc(Br)cc3)c2)cc1	.	.	.	.	71	.	.	.
NC(=O)C1CCN(C(=O)C2CCN(S(=O)(=O)c3ccccc3)CC2)CC1	.	.	.	.	81	.	.	.
CC(C)(C)NC(=O)Cc1ccc(S(=O)(=O)N2CCCC2)s1	.	.	.	.	72	.	.	.
COc1ccccc1C1C2=C(CC(C)(C)CC2=O)N(CC(=O)O)C2=C1C(=O)CC(C)(C)C2	.	.	.	.	52	.	.	.
CC(=O)Nc1ccc(Nc2nc(-c3cc4ccccc4oc3=O)cs2)cc1	.	.	.	.	.	.	/	/
COC(=O)c1ccc(N)cc1O	.	.	.	.	.	.	/	/
C[C@@H](C(=O)Nc1nccs1)N1C(=O)C2CC=CCC2C1=O (stereo partly specified)	.	.	.	.	60	.	.	.
O=C(C[C@H]1C/C=C\C[C@@H](Cc2ccc(F)cc2)C(=O)O[C@H](c2ccccc2)CNC1=O)N[C@@H](CO)Cc1ccccc1	.	.	.	.	85	.	.	.
S=c1[nH]nc(-c2ccncc2)n1/N=C/C=C/c1ccco1	.	.	.	.	63	.	.	.
N#Cc1c(N)n(CCc2ccc(F)cc2)c2nc3ccccc3nc12	.	.	.	.	70.9	.	.	.
CCOC1=C2[C@@H](CN(S(=O)(=O)c3ccc(C)cc3)[C@H]2c2cccs2)[C@H]2C(=O)N(c3ccccc3)C(=O)[C@H]2C1	.	.	/	.	.	.	/	/
c1ccc(Cc2noc(CN3CCN(CCOc4ccccc4)CC3)n2)cc1	.	.	.	.	.	.	/	/
Cc1nc(NCc2ccc3c(c2)OCO3)c2nnn(Cc3ccccc3)c2n1	.	.	.	.	55	.	.	.
CSc1ccccc1C(=O)NC1CCSc2ccccc21 (stereo unspecified)	.	.	.	.	.	.	/	/

Screening results from PubChem BioAssay.
